Experimental data from ChEMBL document CHEMBL5029148, “Discovery of Arylsulfonamides as Dual Orexin Receptor Agonists” (J Med Chem, 2021).
Activity calls are given as the source filed them. No cut-off for these calls is given here.

Legend:
[1] = molecular target: T1, Orexin/Hypocretin receptor type 1 (Homo sapiens, UniProt O43613); experiment: Agonist activity at human OX1R stably expressed in CHO RD-HGA16 cells assessed as fluorescence changes measured after 30 mins by calcium mobilization assay; assay type: functional, cell-based
T1 sequence (O43613 whole entry): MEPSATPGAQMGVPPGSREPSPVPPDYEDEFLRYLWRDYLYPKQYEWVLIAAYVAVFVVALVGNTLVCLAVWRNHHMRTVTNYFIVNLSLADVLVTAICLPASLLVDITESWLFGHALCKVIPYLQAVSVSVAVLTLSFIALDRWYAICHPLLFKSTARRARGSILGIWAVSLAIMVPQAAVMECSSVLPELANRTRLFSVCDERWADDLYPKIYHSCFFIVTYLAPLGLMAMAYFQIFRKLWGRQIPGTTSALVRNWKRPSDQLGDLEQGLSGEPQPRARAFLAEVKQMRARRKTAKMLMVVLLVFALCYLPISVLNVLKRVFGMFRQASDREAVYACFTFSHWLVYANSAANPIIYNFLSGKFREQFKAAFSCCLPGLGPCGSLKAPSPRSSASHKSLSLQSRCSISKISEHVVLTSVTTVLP

Orexin receptor type 2 [2] = molecular target: T2, Orexin receptor type 2 (Homo sapiens, UniProt O43614); experiment: Agonist activity at human OX2R stably expressed in CHO RD-HGA16 cells assessed as fluorescence changes measured after 30 mins by calcium mobilization assay; assay type: functional, cell-based
T2 sequence (O43614 whole entry): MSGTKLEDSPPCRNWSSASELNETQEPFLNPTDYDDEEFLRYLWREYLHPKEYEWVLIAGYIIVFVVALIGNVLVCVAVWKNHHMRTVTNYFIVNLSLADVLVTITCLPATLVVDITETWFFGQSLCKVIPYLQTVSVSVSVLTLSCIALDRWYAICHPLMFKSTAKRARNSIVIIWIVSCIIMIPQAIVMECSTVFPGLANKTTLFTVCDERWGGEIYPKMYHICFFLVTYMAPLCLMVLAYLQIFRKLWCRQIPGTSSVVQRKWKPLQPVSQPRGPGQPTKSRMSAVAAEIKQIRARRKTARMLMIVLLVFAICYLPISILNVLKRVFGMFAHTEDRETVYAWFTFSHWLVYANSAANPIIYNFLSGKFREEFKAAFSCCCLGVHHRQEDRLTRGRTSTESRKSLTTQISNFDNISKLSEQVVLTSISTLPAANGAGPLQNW

[3] = molecular target: T1, Orexin/Hypocretin receptor type 1; experiment: Agonist activity at human OX1R stably expressed in CHO cells; assay type: functional, cell-based, CHO-RD-HGA16
Orexin receptor type 2 [4] = molecular target: T2, Orexin receptor type 2; experiment: Agonist activity at human OX2R stably expressed in CHO cells; assay type: functional, cell-based, CHO-RD-HGA16
Mus musculus [5] = experiment: Sleep modulation activity in mouse assessed as increase in time spent in wakefulness at 40 mg/kg, ip measured after 4 hrs post injection; assay type: functional, organism-based
How it was run: (§1)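 Twelve-month-old mice implanted under ketamine/xylazine with telemetric EEG/EMG electrodes, and allowed 7–10 days or more to recover. They were housed on 12-h light/dark (lights on 06:00) at 21–22°C. Counterbalanced crossover: 40 mg/kg i.p. in 0.3 ml saline or saline, given at ZT 4–4.5, at least 48 h apart. Manual 10-s epoch scoring (wake/NREM/REM) over 0–4 h gave % time, transitions, episode number and duration. Mean ± SEM.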

Mus musculus [6] = experiment: Sleep modulation activity in mouse assessed as decrease in time spent in non-rapid eye movement sleep at 40 mg/kg, ip measured after 4 hrs post injection; assay type: functional, organism-based; how it was run: as §1
Mus musculus [7] = experiment: Sleep modulation activity in mouse assessed as decrease in time spent in rapid eye movement sleep at 40 mg/kg, ip measured after 4 hrs post injection; assay type: functional, organism-based; how it was run: as §1
Mus musculus [8] = experiment: Sleep modulation activity in mouse assessed as reduction in transition between states by measuring stabilization of reduced sleep/wake fragmentation at 40 mg/kg, ip measured after 4 hrs post injection; assay type: functional, organism-based; how it was run: as §1
Mus musculus [9] = experiment: Sleep modulation activity in mouse assessed as effect on number of episodes of rapid eye movement sleep at 40 mg/kg, ip measured after 4 hrs post injection; assay type: functional, organism-based; how it was run: as §1
Mus musculus [10] = experiment: Sleep modulation activity in mouse assessed as reduction in number of episodes of wake at 40 mg/kg, ip measured after 4 hrs post injection
Mus musculus [11] = experiment: Sleep modulation activity in mouse assessed as reduction in number of episodes of non-rapid eye movement sleep at 40 mg/kg, ip measured after 4 hrs post injection
Mus musculus [12] = experiment: Sleep modulation activity in mouse assessed as increase in time spent in wakefulness during light phase at 30 to 300 nmol, icv measured up to 3 hrs of post injection; assay type: functional, organism-based; conditions: dose 30-300 nmol, time hrs <=3
Mus musculus [13] = experiment: Sleep modulation activity in mouse assessed as decrease in time spent in non-rapid eye movement sleep during light phase at 30 to 300 nmol, icv measured up to 3 hrs of post injection; assay type: functional, organism-based; conditions: dose 30-300 nmol, time hrs <=3
Mus musculus [14] = experiment: Sleep modulation activity in mouse assessed as increase in time spent in wakefulness during light phase at 20 mg/kg, ip measured up to 6 hrs of post injection; assay type: functional, organism-based; conditions: time hrs <=6
Mus musculus [15] = experiment: Sleep modulation activity in mouse assessed as increase in time spent in rapid eye movement sleep during light phase at 20 mg/kg, ip measured up to 6 hrs of post injection; assay type: functional, organism-based; conditions: time hrs <=6
Mus musculus [16] = experiment: Sleep modulation activity in mouse assessed as increase in time spent in wakefulness during light phase at 40 to 60 mg/kg, ip measured up to 3 hrs of post injection; conditions: dose 40-60 mg/kg, time hrs <=3
Mus musculus [17] = experiment: Sleep modulation activity in mouse assessed as decrease in time spent in rapid eye movement sleep during light phase at 40 to 60 mg/kg, ip measured up to 3 hrs of post injection; conditions: dose 40-60 mg/kg, time hrs <=3

SMILES: COc1ccc(-c2cccc(C(=O)N(C)C)c2)cc1C(=O)Nc1cccc(NCCNC(=O)c2cccc(C)c2)c1
- EC50 [1]: > 10 µM
- EC50 (Orexin receptor type 2 [2]): 1.27 µM

SMILES: COc1ccc(-c2cccc(C(=O)N(C)C)c2)cc1S(=O)(=O)Nc1cccc(NCC(C)NC(=O)c2cccc(C)c2)c1 (stereo not drawn)
- EC50 [1]: 0.666 µM
- EC50 (Orexin receptor type 2 [2]): 0.376 µM

SMILES: COc1ccc(CCC(=O)N(C)C)cc1S(=O)(=O)Nc1cccc(NCCNC(=O)c2cccc(C)c2)c1
- EC50 (Orexin receptor type 2 [2]): > 10 µM

SMILES: COc1ccc(-c2cccc(C(=O)N(C)Cc3ccncc3)c2)cc1C(=O)Nc1cccc(NCCNC(=O)c2cccc(C)c2)c1
- EC50 [1]: > 10 µM
- EC50 (Orexin receptor type 2 [2]): 0.863 µM

SMILES: COc1ccc(-c2cccc(C(=O)N(C)C)c2)cc1S(=O)(=O)Nc1cccc(N2CCN(C(=O)c3ccccc3N(C)C)CC2)c1
- EC50 [1]: > 10 µM
- EC50 (Orexin receptor type 2 [2]): > 10 µM

SMILES: Cc1ccc(Cn2c(=N)n(CC(O)c3ccc(Cl)c(Cl)c3)c3ccccc32)cc1 (stereo not drawn)
- EC50 ([3]; read-out: EC50): > 3.2 µM
- EC50 (Orexin receptor type 2 [4]): > 3.2 µM

SMILES: COc1ccc(-c2cccc(C(=O)N(C)Cc3ccncc3)c2)cc1S(=O)(=O)Nc1cccc(NCCNC(=O)c2cccc(C)c2)c1
- Activity (Mus musculus [5]): Active
- Activity (Mus musculus [6]): Active
- Activity (Mus musculus [7]): Active
- Activity (Mus musculus [8]): Active
- Activity (Mus musculus [9]): inactive
- Activity (Mus musculus [10]): Active
- Activity (Mus musculus [11]): Active

SMILES: COc1ccc(-c2cccc(C(=O)N(C)c3ccccn3)c2)cc1S(=O)(=O)Nc1cccc(NCCNC(=O)c2cccc(C)c2)c1
- EC50 [1]: > 10 µM

SMILES: COc1ccc(-c2cccc(C(=O)NCCN(C)C)c2)cc1S(=O)(=O)Nc1cccc(NCCNC(=O)c2cccc(C)c2)c1
- EC50 [1]: > 10 µM

SMILES: COc1ccc(-c2csc(C(=O)N(C)C)c2)cc1S(=O)(=O)Nc1cccc(NCCNC(=O)c2cccc(C)c2)c1
- EC50 (Orexin receptor type 2 [2]): 0.166 µM

SMILES: COc1ccc(-c2cccc(C(=O)N(C)C)c2)cc1S(=O)(=O)Nc1cccc(CCNC(=O)c2ccccc2-n2nccn2)c1
- EC50 ([3]; read-out: pEC50 (converted)): < 35.5 µM

SMILES: COc1ccc(-c2cccc(C(=O)N(C)C)c2)cc1S(=O)(=O)Nc1cccc(N2CCN(C(=O)c3cccc(C)c3)CC2)c1
- EC50 [1]: > 10 µM
- EC50 (Orexin receptor type 2 [2]): > 10 µM

SMILES: COc1ccc(-c2cccc(CN(C)C)c2)cc1S(=O)(=O)Nc1cccc(NCCNC(=O)c2ccccc2N(C)C)c1
- EC50 [1]: > 10 µM
- EC50 (Orexin receptor type 2 [2]): 0.56 µM

SMILES: COc1ccc(-c2cccc(C(=O)NCc3ccccn3)c2)cc1S(=O)(=O)Nc1cccc(NCCNC(=O)c2cccc(C)c2)c1
- EC50 [1]: > 10 µM

SMILES: COc1ccc(-c2cccc(C(=O)N(C)Cc3ccccc3)c2)cc1S(=O)(=O)Nc1cccc(NCCNC(=O)c2cccc(C)c2)c1
- EC50 [1]: > 10 µM

SMILES: COc1ccc(/C=C/C(=O)N(C)C)cc1S(=O)(=O)Nc1cccc(NCCNC(=O)c2cccc(C)c2)c1
- EC50 (Orexin receptor type 2 [2]): > 10 µM

SMILES: COc1ccc(-c2cccc(C(=O)N(C)C)c2)cc1S(=O)(=O)Nc1cccc(NCCNC(=O)c2ccccc2N(C)C)c1
- EC50 [1]: 0.824 µM
- EC50 (Orexin receptor type 2 [2]): 0.165 µM
- Activity (Mus musculus [12]): Active
- Activity (Mus musculus [13]): Active
- Activity (Mus musculus [14]): inactive
- Activity (Mus musculus [15]): inactive
- Activity (Mus musculus [16]): Active
- Activity (Mus musculus [17]): Active

SMILES: COC(=O)N1CCC[C@H](NS(C)(=O)=O)[C@@H]1CO[C@H]1CC[C@@H](c2ccccc2)CC1 [DANAVOREXTON]
- EC50 ([3]; read-out: EC50): > 30 µM
